Test results: ChEMBL document CHEMBL3612059, “Synthesis of 1,2-benzisoxazole tethered 1,2,3-triazoles that exhibit anticancer activity in acute myeloid leukemia cell lines by inhibiting histone deacetylases, and inducing p21 and tubulin acetylation” (Bioorg Med Chem, 2015)
Activity calls are given as the source filed them. The calls are words filed in the database; no cut-off is given here.

How the values were obtained:
MV4-11 [1] = assay: Cytotoxicity against human MV4-11 cells assessed as cell viability after 24 to 96 hrs by MTT assay; assay type: functional, cell-based
Summary of the method: (§1)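 AML cells kept in RPMI with 10 % FBS and 1 % penicillin-streptomycin at 37 °C, 5 % CO₂, mycoplasma-screened. Seeded at 8,000 cells/well across a range of concentrations and read at several times up to 96 h. MTT added to 0.5 mg/ml final for 3 h at 37 °C, formazan dissolved in SDS-HCl, absorbance read at 570 nm. IC50 taken from the dose-response curves.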

MOLM-13 (Homo sapiens) [2] = assay: Induction of apoptosis in human MOLM13 cells assessed as upregulation of cleaved PARP expression after 24 hrs by Western blot analysis
MOLM-13 (Homo sapiens) [3] = assay: Cell cycle arrest in human MOLM13 cells assessed as accumulation at G2/M phase after 72 hrs by propidium iodide staining-based flow cytometric analysis
MV4-11 [4] = assay: Induction of apoptosis in human MV4-11 cells assessed as necrotic cells at 2.5 uM after 72 hrs by Annexin V-FITC/propidium iodide staining-based flow cytometric analysis relative to control; assay type: functional
Summary of the method: (§2)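 MV4-11 cells (RPMI, 10 % FBS, 37 °C, 5 % CO2), 100,000 per well, exposed to PTB at 2.5, 5.0 or 10 μM for 72 h. Washed in ice-cold Ca/Mg-free PBS, stained with annexin V-FITC and PI in 1X binding buffer for 15 min in the dark, then read at once by flow cytometry. Necrotic cells are the annexin-negative/PI-positive quadrant.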

MOLM-13 (Homo sapiens) [5] = assay: Cytotoxicity against human MOLM13 cells assessed as cell viability measured at 96 hrs by MTT assay; details: MOLM-13, 96 h
MV4-11 [6] = assay: Cell cycle arrest in human MV4-11 cells assessed as accumulation at sub-G1 phase after 72 hrs by propidium iodide staining-based flow cytometric analysis; assay type: functional
Summary of the method: (§3)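 Cells in RPMI with 10 % FBS at 37 °C, 5 % CO₂; treated up to 72 h, washed in cold PBS, fixed in -20 °C-precooled 70 % ethanol at 4 °C. Stained with 50 µg/ml PI, 1 % Triton X-100 and 20 µg/ml RNase A in PBS, 30 min, 37 °C, dark. Cell-cycle phases read by flow cytometry; three independent experiments, mean ± SD.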

MOLM-14 [7] = assay: Cell cycle arrest in human MOLM14 cells assessed as decrease in cells level at G1 phase after 72 hrs by propidium iodide staining-based flow cytometric analysis; assay type: functional; summary of the method: as §3
MOLM-14 [8] = assay: Induction of apoptosis in human MOLM14 cells assessed as early apoptotic cells at 10 uM after 72 hrs by Annexin V-FITC/propidium iodide staining-based flow cytometric analysis (reference value: 7%); assay type: functional
Summary of the method: (§4)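 100,000 cells per well treated with 2.5, 5.0 or 10 μM for 72 h. Washed in ice-cold Ca/Mg-free PBS, resuspended in 100 μl binding buffer, stained with 5 μl PI plus 3 μl annexin V-FITC for 15 min in the dark, then read immediately by flow cytometry. Quadrants scored as live, early apoptotic, late apoptotic and necrotic.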

MOLM-13 (Homo sapiens) [9] = assay: Induction of apoptosis in human MOLM13 cells assessed as late apoptotic cells at 5 uM after 72 hrs by Annexin V-FITC/propidium iodide staining-based flow cytometric analysis (reference value: 7%)
MV4-11 [10] = assay: Induction of apoptosis in human MV4-11 cells assessed as late apoptotic cells at 5 uM after 72 hrs by Annexin V-FITC/propidium iodide staining-based flow cytometric analysis (reference value: 2%); assay type: functional; summary of the method: as §4
MV4-11 [11] = assay: Cytotoxicity against human MV4-11 cells assessed as cell viability at 0.25 to 5 uM by MTT assay; assay type: functional, cell-based; summary of the method: as §1
MV4-11 [12] = assay: Induction of apoptosis in human MV4-11 cells after 72 hrs by Annexin V-FITC/propidium iodide staining-based flow cytometric analysis; assay type: functional, cell-based; summary of the method: as §4
MV4-11 [13] = assay: Cell cycle arrest in human MV4-11 cells assessed as accumulation at G2/M phase after 72 hrs by propidium iodide staining-based flow cytometric analysis; assay type: functional; summary of the method: as §3
MV4-11 [14] = assay: Cell cycle arrest in human MV4-11 cells assessed as decrease in cells level at G1 phase after 72 hrs by propidium iodide staining-based flow cytometric analysis; assay type: functional; summary of the method: as §3
MV4-11 [15] = assay: Induction of apoptosis in human MV4-11 cells assessed as necrotic cells at 5 uM after 72 hrs by Annexin V-FITC/propidium iodide staining-based flow cytometric analysis relative to control; assay type: functional; summary of the method: as §2
MOLM-13 (Homo sapiens) [16] = assay: Induction of apoptosis in human MOLM13 cells assessed as early apoptotic cells at 2.5 uM after 72 hrs by Annexin V-FITC/propidium iodide staining-based flow cytometric analysis (reference value: 11%)
MV4-11 [17] = assay: Induction of apoptosis in human MV4-11 cells assessed as early apoptotic cells at 2.5 uM after 72 hrs by Annexin V-FITC/propidium iodide staining-based flow cytometric analysis (reference value: 7%); assay type: functional; summary of the method: as §4
[18] = Cytotoxicity against C57BL/6 mouse bone marrow cells assessed as cell viability at 5 to 10 uM measured up to 72 hrs by MTT assay; assay type: cell-based
Summary of the method: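 Total bone marrow from C57BL/6 mice cultured in IMDM with 20 % FBS, 10 ng/ml mouse IL-3, 10 ng/ml IL-6 and 50 ng/ml SCF. Exposed to 5 or 10 μM for up to 72 h. MTT added to 0.5 mg/ml for 3 h at 37 °C, formazan dissolved in SDS-HCl, A570 read. Three independent experiments, quadruplicate wells, mean ± SD.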

MOLM-14 [19] = assay: Induction of apoptosis in human MOLM14 cells assessed as early apoptotic cells at 5 uM after 72 hrs by Annexin V-FITC/propidium iodide staining-based flow cytometric analysis (reference value: 7%); assay type: functional; summary of the method: as §4
MV4-11 [20] = assay: Induction of apoptosis in human MV4-11 cells assessed as early apoptotic cells at 5 uM after 72 hrs by Annexin V-FITC/propidium iodide staining-based flow cytometric analysis (reference value: 7%); assay type: functional; summary of the method: as §4

Compound: c1ccc(Oc2ccc(-c3cn(-c4noc5ccccc45)nn3)cc2)cc1
- Activity (MV4-11 [1]): Dose-dependent effect
- Activity (MOLM-13 (Homo sapiens) [2]): Dose-dependent effect
- Activity (MOLM-13 (Homo sapiens) [3]): Active
- Activity (MV4-11 [4]): 2%
- IC50 (MOLM-13 (Homo sapiens) [5]): 1000 nM
- Activity (MV4-11 [6]): Active
- Activity (MOLM-14 [7]): Active
- Activity (MOLM-14 [8]): 24%
- Activity (MOLM-13 (Homo sapiens) [9]): 26%
- Activity (MV4-11 [10]): 20%
- Activity (MV4-11 [11]): Dose-dependent effect
- Activity (MV4-11 [12]): Dose-dependent effect
- Activity (MV4-11 [13]): Active
- Activity (MV4-11 [14]): Active
- Activity (MV4-11 [15]): 3%
- Activity (MOLM-13 (Homo sapiens) [16]): 15%
- Activity (MV4-11 [17]): 9%
- Activity [18]: Non-toxic
- Activity (MOLM-14 [19]): 17%
- Activity (MV4-11 [20]): 16%
